Here are results for three compounds from ChEMBL document CHEMBL3856209, “Novel pyrazolopyridine derivatives as potential angiogenesis inhibitors: Synthesis, biological evaluation and transcriptome-based mechanistic analysis” (Eur J Med Chem, 2016).

Holding throughout (format): functional, Homo sapiens
Test [1] deals with HUVEC. The test is described as follows: Effect on CDC20 gene expression in serum-starved HUVEC after 6 hrs by microarray analysis relative to control. The essentials:
(§1)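 Serum-starved confluent HUVEC treated with 2 μM compound or DMSO in 2.5% FBS for 6 h or 24 h; RNA hybridized to Illumina Human-HT12 arrays. Data background-corrected, vst-transformed and rsn-normalized. Differential probes called by moderated paired t-test (limma) at p < 0.05 and log2 fold change >|0.5| vs DMSO.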

The subject of test [2] is HUVEC. The test is described as follows: Effect on CKS2 gene expression in serum-starved HUVEC after 6 hrs by microarray analysis relative to control. The essentials: (§2)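 Confluent, serum-starved HUVEC (pooled from 3–5 donors, passage ≤4) treated with 2 μM compound or vehicle with 2.5% FBS for 6 h or 24 h. Total RNA hybridized to Illumina Human-HT12 arrays. Data were background-corrected, vst-transformed and rsn-normalized. Hits called by moderated paired t-test versus DMSO-treated cells, p < 0.05 and log2 fold change >|0.5|.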

For test [3], the system named is HUVEC. The test is described as follows: Effect on ELMOD1 gene expression in serum-starved HUVEC after 6 hrs by microarray analysis relative to control. The essentials: as §2
The test system of test [4] is HUVEC. The test is described as follows: Effect on SIVA1 gene expression in serum-starved HUVEC after 24 hrs by microarray analysis relative to control.
In test [5] the test system is HUVEC. The test is described as follows: Effect on CENPW gene expression in serum-starved HUVEC after 6 hrs by microarray analysis relative to control. In short, it runs like this:
as §1

Test [6] has as its system HUVEC. The test is described as follows: Effect on CYP26B1 gene expression in serum-starved HUVEC after 6 hrs by microarray analysis relative to control. In short, it runs like this: as §2
Test [7] deals with HUVEC. The test is described as follows: Effect on FDPS gene expression in serum-starved HUVEC after 6 hrs by microarray analysis relative to control. In short, it runs like this: (§3)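 Serum-starved confluent HUVEC (primary, pooled from 3–5 donors, passage ≤4) treated with 2 μM test compound or DMSO vehicle (working dilutions ≤0.1% v/v) in presence of 2.5% FBS for 6 h or 24 h; total RNA hybridized to Illumina Human-HT12 arrays; background correction, vst, rsn normalization; moderated paired t-test versus DMSO, thresholds p < 0.05 and log2 fold change >|0.5|.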

In test [8] the test system is HUVEC. The test is described as follows: Effect on GRPEL2 gene expression in serum-starved HUVEC after 6 hrs by microarray analysis relative to control. In short, it runs like this: as §2
Test [9] concerns HUVEC. The test is described as follows: Effect on HJURP gene expression in serum-starved HUVEC after 6 hrs by microarray analysis relative to control.
The test system of test [10] is HUVEC. The test is described as follows: Effect on HLA-DRA gene expression in serum-starved HUVEC after 6 hrs by microarray analysis relative to control.
In test [11] the test system is HUVEC. The test is described as follows: Effect on INSIG1 gene expression in serum-starved HUVEC after 6 hrs by microarray analysis relative to control. The essentials:
as §2

The test system of test [12] is HUVEC. The test is described as follows: Effect on KIF4A gene expression in serum-starved HUVEC after 6 hrs by microarray analysis relative to control.
For test [13], the system named is HUVEC. The test is described as follows: Effect on LMNB2 gene expression in serum-starved HUVEC after 6 hrs by microarray analysis relative to control. In short, it runs like this:
(§4)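 Serum-starved confluent HUVEC (pooled from 3–5 donors, passage ≤4) were treated with 2 μM compound or vehicle in 2.5% FBS for 6 h or 24 h, and total RNA was isolated. Hybridization was on Illumina Human-HT12. Data were processed with bgAdjust, vst and rsn normalization. Changes versus DMSO were called by moderated paired t-test at p < 0.05 and |log2 fold change| > 0.5.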

For test [14], the system named is HUVEC. The test is described as follows: Effect on LPIN1 gene expression in serum-starved HUVEC after 6 hrs by microarray analysis relative to control.
Test [15] has as its system HUVEC. The test is described as follows: Effect on MVD gene expression in serum-starved HUVEC after 6 hrs by microarray analysis relative to control. In short, it runs like this:
as §4

Test [16] relates to HUVEC. The test is described as follows: Effect on MYLIP gene expression in serum-starved HUVEC after 6 hrs by microarray analysis relative to control.
Test [17] concerns HUVEC. The test is described as follows: Effect on MYO10 gene expression in serum-starved HUVEC after 6 hrs by microarray analysis relative to control.
In test [18] the test system is HUVEC. The test is described as follows: Effect on PRR11 gene expression in serum-starved HUVEC after 6 hrs by microarray analysis relative to control. The essentials:
as §4

Test [19] deals with HUVEC. The test is described as follows: Effect on RN7SK gene expression in serum-starved HUVEC after 6 hrs by microarray analysis relative to control.
In test [20] the test system is HUVEC. The test is described as follows: Effect on SCD gene expression in serum-starved HUVEC after 6 hrs by microarray analysis relative to control.
In test [21] the test system is HUVEC. The test is described as follows: Effect on TM7SF2 gene expression in serum-starved HUVEC after 6 hrs by microarray analysis relative to control.
Test [22] relates to HUVEC. The test is described as follows: Effect on TP53INP2 gene expression in serum-starved HUVEC after 6 hrs by microarray analysis relative to control.
For test [23], the system named is HUVEC. The test is described as follows: Effect on TUBB2B gene expression in serum-starved HUVEC after 6 hrs by microarray analysis relative to control.
Test [24] deals with HUVEC. The test is described as follows: Effect on TUBB4B gene expression in serum-starved HUVEC after 6 hrs by microarray analysis relative to control.
In test [25] the test system is HUVEC. The test is described as follows: Effect on TYMS gene expression in serum-starved HUVEC after 6 hrs by microarray analysis relative to control.
Test [26] has as its system HUVEC. The test is described as follows: Effect on UACA gene expression in serum-starved HUVEC after 6 hrs by microarray analysis relative to control.
Test [27] has as its system HUVEC. The test is described as follows: Effect on ASAP1 gene expression in serum-starved HUVEC after 24 hrs by microarray analysis relative to control. The essentials:
as §3

In test [28] the test system is HUVEC. The test is described as follows: Effect on GINS2 gene expression in serum-starved HUVEC after 24 hrs by microarray analysis relative to control. In short, it runs like this:
as §2

Test [29] concerns HUVEC. The test is described as follows: Effect on LPIN1 gene expression in serum-starved HUVEC after 24 hrs by microarray analysis relative to control.
The test system of test [30] is HUVEC. The test is described as follows: Effect on LSS gene expression in serum-starved HUVEC after 24 hrs by microarray analysis relative to control. In short, it runs like this:
as §4

For test [31], the system named is HUVEC. The test is described as follows: Effect on PCYT2 gene expression in serum-starved HUVEC after 24 hrs by microarray analysis relative to control.
Test [32] concerns HUVEC. The test is described as follows: Effect on VCAM1 gene expression in serum-starved HUVEC after 24 hrs by microarray analysis relative to control.
Test [33] relates to HUVEC. The test is described as follows: Effect on MMP1 gene expression in serum-starved HUVEC after 6 hrs by microarray analysis relative to control. In short, it runs like this: as §4
For test [34], the system named is HUVEC. The test is described as follows: Effect on GANAB gene expression in serum-starved HUVEC after 6 hrs by microarray analysis relative to control. The essentials: as §2
The test system of test [35] is HUVEC. The test is described as follows: Effect on RETSAT gene expression in serum-starved HUVEC after 6 hrs by microarray analysis relative to control.
The subject of test [36] is HUVEC. The test is described as follows: Effect on SND1-IT1 gene expression in serum-starved HUVEC after 6 hrs by microarray analysis relative to control.
Test [37] relates to HUVEC. The test is described as follows: Effect on SND1-IT1 gene expression in serum-starved HUVEC after 24 hrs by microarray analysis relative to control.
Test [38] relates to HUVEC. The test is described as follows: Effect on TAOK1 gene expression in serum-starved HUVEC after 6 hrs by microarray analysis relative to control.

Take `COc1ccc(Cn2nc(-c3ccccc3)c3cc(Cl)nc(N4CCNCC4)c32)cc1`: the “fold change (FC)” value with HUVEC [1] came out at 0.127. The log2FC is 0.2477 in the test with HUVEC [2], -0.1337 in the test on HUVEC [3] and -0.5225 with HUVEC [4].
As to `COc1ccc(Cn2nc(-c3ccccc3)c3cc(Nc4ccc(N5CCN(C)CC5)cc4)nc(N4CCN(C)CC4)c32)cc1`, the log2FC with HUVEC [5] is reported as -0.2667; with HUVEC [6] it was -0.3941; with HUVEC [18], 0.0749; in the test with HUVEC [19], -0.8368; in the test on HUVEC [20], 0.7444; in the test on HUVEC [21] it was 0.343. Moreover, the log2FC in the test with HUVEC [22] was 0.0911; with HUVEC [25], -0.1879; in the test on HUVEC [28], -0.5372; in the test on HUVEC [29] it was 0.8618; in the test on HUVEC [30], 1.6178; in the test with HUVEC [31], 0.5377. Besides, the log2FC in the test on HUVEC [32] is -0.7052. The “fold change (FC)” value in the test with HUVEC [7] is reported as -0.059; with HUVEC [8] it was 0.2207; in the test with HUVEC [9], -0.1528; with HUVEC [10] it was 0.8911; in the test on HUVEC [11], 1.0454; with HUVEC [12], 0.0285. Also, the “fold change (FC)” value is 0.1414 in the test on HUVEC [13]; 0.2925 in the test on HUVEC [14]; 0.3962 with HUVEC [15]; -0.5593 in the test with HUVEC [16]; -0.0407 in the test on HUVEC [17]; 0.219 with HUVEC [23]. The “fold change (FC)” value in the test with HUVEC [24] is listed as -0.206; with HUVEC [26], 0.2427; in the test on HUVEC [27], 0.1181.
With `COc1ccc(Cn2nc(-c3ccccc3)c3cc(Nc4ccc(N5CCN(C)CC5)cc4)nc(N4CCNCC4)c32)cc1`, the log2FC in the test with HUVEC [33] is reported as -0.1422; with HUVEC [34] it was -0.1113; with HUVEC [35], 0.0844; in the test on HUVEC [36], -0.0103; in the test with HUVEC [37] it was 0.603; in the test on HUVEC [38], -0.1058.
